Variants at the floor of the assay were thinned out. Bounds are passed on as bounds.

We go through 167 variants from the RNAGym collection of RNA variant scans (doi:10.1126/science.aae0568).

First the molecules themselves.
B1: tRNA (parent)
chain: GUUCCGUUGGCGUAAUGGUAACGCGUCUCCCUCCUAAGGAGAAGACUGCGGGUUCGAGUCCCGUACGGAACG

Variants of B1 are the subject of the data set. The data set is described as follows: yeast fitness relative to wild type (ratio to wild type); higher = fitter; tRNA-Arg(CCU), competitive growth, 37 C, YPD. The method, boiled down: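 Genotype frequency changes were the basis for Darwinian fitness relative to wild type. The frequencies came from 100-nucleotide paired-end sequencing of gene amplicons from the start population and each end population of pooled yeast strains with tRNA-Arg(CCU) gene variants at the native locus. Competition ran in YPD at 37°C for 24 hours in six replicates, genotypes needed ≥ 100 starting reads, and estimates < 0.5 were set to 0.5.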
On to U16C C22U G63A, for which the yeast fitness was found to be 0.545.
The figure for U16A C33U A36G G38C is at most 0.5; for U16C A43U G48C C60G it is at most 0.5; for U16C A21C G41A G56A it is at most 0.5.
In the case of U16C A70C, the yeast fitness is 1.1.
The figure for U16C A70G is 0.945; for U16C C34G C55G it is at most 0.5.
Turning to U16C C34G C55A, the yeast fitness stood at 0.58.
With U16A G17A C22G, the yeast fitness stood at 0.578.
Take U16A G18U A37C C60A A70G: the yeast fitness was at most 0.5.
In the case of U16A C24G U35G, the yeast fitness was at most 0.5.
On to U16C C22G A43U, for which the yeast fitness came to 0.692.
Turning to U16C A21U C62U, the yeast fitness is at most 0.5.
For U16C A21C C49A A57G G58A C66U G68A, the yeast fitness was at most 0.5.
Then U16C C31G A36U C60G, with 0.694; and U16A C49G, with 0.769; and U16C C29U A36U A40C C46U U64C, with at most 0.5.
On to U16A U47G G48C, for which the yeast fitness stood at 0.536.
Then U16C C62U C66U, with 0.722.
Regarding U16A U47C A65U, the yeast fitness was found to be 0.727.
Regarding U16A G18C U35A C55G A69G, the yeast fitness was 0.64.
In the case of U16C C27A, the yeast fitness was determined as 0.963.
Then U16C C27U, with 1.02.
In the case of U16A G17C C61G A70C, the yeast fitness is at most 0.5.
U16A C27U G38A C60G A65C: the yeast fitness was at most 0.5.
Consider U16A G58C C61A, for which the yeast fitness is at most 0.5.
Take U16C A20G U32C: the yeast fitness came to 0.684.
Then U16A U26C C30A, with at most 0.5; and U16C A20C A21U C27G A42U, with at most 0.5.
With U16A G17U G18C G48C, the yeast fitness came out at 0.764.
In the case of U16A U64C C66U, the yeast fitness was 0.68.
Regarding U16A U28C G38C G39A A70G, the yeast fitness was at most 0.5.
The figure for U16C C34G G38C C62G A69C is at most 0.5; for U16A C33A U53A G63A it is at most 0.5; for U16C C33U C60U G67C it is at most 0.5.
For U16C G17A C27U C34G G38C A43G C62A, the yeast fitness is at most 0.5.
As for U16A C33G A36U, the yeast fitness stood at 0.57.
On to U16C C29G C49U C60G, for which the yeast fitness was at most 0.5.
As for U16C C55U, the yeast fitness came to 0.831.
For U16C A20U G25C, the yeast fitness is at most 0.5.
On to U16C A42U G63C, for which the yeast fitness is at most 0.5.
The figure for U16A U32G is 0.684; for U16C C46A G56A it is 0.769.
Consider U16A C29G C31G C55A C62U A69C, for which the yeast fitness was at most 0.5.
Take U16A C34U A36G A40C G44C: the yeast fitness is at most 0.5.
The figure for U16A G50C U54G A69C is at most 0.5; for U16C A40U A65C it is 0.626; for U16A C55A A70U it is 0.542.
The figure for U16A U35C C61G A65G is at most 0.5; for U16C A21U C29A U35A A43U C62U G68C it is at most 0.5.
Take U16A U19A A43C G56A: the yeast fitness was at most 0.5.
Consider U16A U19A C46U, for which the yeast fitness amounted to 1.
The figure for U16C A40U A57C C66U is at most 0.5; for U16C C27G A43C C62U it is at most 0.5.
As to U16C C29U G58A A69U, the yeast fitness turned out to be 0.577.
In the case of U16C C34U C49G, the yeast fitness was at most 0.5.
Turning to U16A C30G A40G U54C, the yeast fitness was at most 0.5.
As to U16C A57U C66U, the yeast fitness was 0.531.
As for U16A G18A C31G, the yeast fitness worked out at 0.527.
As to U16A U35C A45G G56C G63C, the yeast fitness was at most 0.5.
In the case of U16A C30A U35G, the yeast fitness was at most 0.5.
Turning to U16A U53G C62G, the yeast fitness was at most 0.5.
With U16C A40C, the yeast fitness stood at 0.923.
For the variant U16C A40U, the yeast fitness is 0.789.
For U16A U47C A69U, the yeast fitness amounted to 0.91.
The figure for U16C A36U G44C A65C is at most 0.5; for U16A C33G C66G it is at most 0.5; for U16A G18A it is 0.846.
On to U16A G23A C29U C34G G58A, for which the yeast fitness was at most 0.5.
For U16C G17C, the yeast fitness amounted to 0.665.
In the case of U16C G17A, the yeast fitness came to 0.797.
For the variant U16A U32A A40C G63C U64A C66G, the yeast fitness is at most 0.5.
Consider U16C C31U, for which the yeast fitness was 0.953.
For the variant U16C C31A, the yeast fitness was found to be 0.906.
Turning to U16C C27G C33A G38C A42G, the yeast fitness turned out to be 0.884.
Take U16A C49G A69U: the yeast fitness was at most 0.5.
Consider U16C A42U, for which the yeast fitness is 0.969.
The figure for U16C A42C is 0.93.
Then U16C A21C C31A A37G C55A, with at most 0.5; and U16A C24A C30G C34U U47C, with at most 0.5.
Consider U16A G23C C29U G58A, for which the yeast fitness was at most 0.5.
Then U16A G63C, with 0.676; and U16A U28G C66U, with at most 0.5.
Then U16A C60A, with 0.668; and U16C C31A G56A A65G C66A G68C, with at most 0.5; and U16C A37G C61G A69G, with 0.687.
For U16A U28A A45U C49A C66U, the yeast fitness is at most 0.5.
Regarding U16A U26C C31A C33A U35C U47A, the yeast fitness is at most 0.5.
In the case of U16A G17A A57G C66U, the yeast fitness is at most 0.5.
For the variant U16A C24U G44C C61U, the yeast fitness turned out to be 0.66.
U16A C55G: the yeast fitness amounted to 0.54.
Consider U16A U28C G38C G39A, for which the yeast fitness is at most 0.5.
With U16C C22A U53C C66G A69U, the yeast fitness is at most 0.5.
On to U16A G23C C29G G50A A65G, for which the yeast fitness is 0.751.
In the case of U16C C30U A36U, the yeast fitness is at most 0.5.
With U16C C46G, the yeast fitness amounted to 0.979.
With U16C C46A, the yeast fitness turned out to be 1.02.
Consider U16C C24U C33U C55A, for which the yeast fitness was at most 0.5.
For the variant U16C C22A C24A U26C, the yeast fitness was at most 0.5.
Consider U16C A37C A42G G56C, for which the yeast fitness is at most 0.5.
On to U16C C33G C49A C55G G56C, for which the yeast fitness was at most 0.5.
Regarding U16A U19A C46U U64C, the yeast fitness was 0.74.
U16C A21U A43U C61A: the yeast fitness is at most 0.5.
In the case of U16A U19C C46A A57G C61A A70C, the yeast fitness was found to be 0.656.
For U16C C46G A57U, the yeast fitness came out at 0.588.
In the case of U16C C66A, the yeast fitness was found to be 0.711.
With U16C A20G C29U C62U, the yeast fitness is at most 0.5.
Then U16C A21C G41C A43C C66G A70U, with at most 0.5.
Then U16C C34A G39C G52A G58A, with at most 0.5; and U16A C55U C61G A65G, with at most 0.5.
Take U16A C61G: the yeast fitness was 0.631.
The figure for U16A C61U is 1.02; for U16A C60U U64C A65C it is at most 0.5.
In the case of U16A G25C, the yeast fitness came out at 0.974.
Regarding U16A G52A A70C, the yeast fitness is at most 0.5.
Regarding U16C C31G C34A, the yeast fitness turned out to be 0.678.
Turning to U16C A20G G52A, the yeast fitness was at most 0.5.
Turning to U16A G17A C33A G38C A43G U53C, the yeast fitness was at most 0.5.
U16C A21G A70C: the yeast fitness stood at 0.725.
The figure for U16A C24G U47C is 0.536; for U16A C46A A69U it is 0.715; for U16A C30U A36U G63A it is at most 0.5.
On to U16C C24G U28A A43C, for which the yeast fitness was at most 0.5.
For U16A G18C G50A A57C, the yeast fitness was at most 0.5.
For the variant U16A G63A G67C, the yeast fitness is at most 0.5.
In the case of U16C C27U U64G, the yeast fitness amounted to 0.536.
U16C C33G G51A C55A: the yeast fitness is at most 0.5.
For U16A C29U A37G, the yeast fitness was at most 0.5.
Turning to U16A U26A, the yeast fitness came out at 0.974.
Consider U16C A45C C60G, for which the yeast fitness is at most 0.5.
As to U16A C46U, the yeast fitness was 1.04.
Take U16A C46A: the yeast fitness was 0.92.
Regarding U16A C34U G38A A42U, the yeast fitness is at most 0.5.
For U16C A57C, the yeast fitness came to 0.674.
The figure for U16C A57G is 0.925; for U16C C22G C46G C49U A69U it is 0.55.
In the case of U16C C33U, the yeast fitness came out at 0.686.
As to U16C A40U A70U, the yeast fitness was determined as 0.683.
Take U16A U28G G67A: the yeast fitness stood at 0.752.
As for U16A U19C G56A, the yeast fitness turned out to be 0.68.
Then U16A C33G, with 0.612; and U16A C61G A65G, with at most 0.5; and U16C A42G G58A, with 0.52.
The figure for U16C C22U is 0.741.
On to U16C C22G, for which the yeast fitness was 0.968.
Then U16A C30A A69U, with 0.979; and U16C C22U A37U, with 0.576; and U16A C24U C34G G38C, with at most 0.5.
Consider U16A C27A C62G, for which the yeast fitness was at most 0.5.
For the variant U16C C49U, the yeast fitness was 0.867.
As for U16C C49G, the yeast fitness worked out at 0.909.
In the case of U16A C31U, the yeast fitness turned out to be 0.979.
Take U16A C31A: the yeast fitness was found to be 0.645.
The figure for U16C A21C A37G U54C C55A is at most 0.5.
For U16A C27G U64C C66U G67A, the yeast fitness is at most 0.5.
The figure for U16C C22U A37U C49A is 0.574; for U16C C22G U53A it is 0.544; for U16C C33U A36C C49G it is at most 0.5.
The figure for U16C C22G U54C is 0.661; for U16A C24U C33U A36U A40U it is at most 0.5.
With U16C A43C U54A C60U G68A, the yeast fitness stood at 0.55.
For the variant U16A C24U A42U A45U U53A G56A, the yeast fitness is at most 0.5.
The figure for U16C A36G is 1.03; for U16C C29A C55G it is 0.573.
For the variant U16A C30U A40C G68A, the yeast fitness was determined as 0.594.
U16A G52A: the yeast fitness came to 0.827.
As for U16C C22G G58A U64G, the yeast fitness is at most 0.5.
